# Assay results taken from PMC7647946 (Drug delivery and translational research, 2021).
# Columns and labels:
# [1] = Pharmacokinetics of PD98059 following IV injection; assay type: in vivo, rat
# How it was run: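 Male Sprague-Dawley rats, urethane-anaesthetised, received slow femoral-vein infusion of test compound (0.5 mg/ml, 2 ml, 10% Tween 80/DPBS). Blood drawn at 5, 15, 30, 60, 180 and 360 min into K2-EDTA, plasma stored at −80° C. 100 μl plasma spiked with 7-hydroxyflavone, acetonitrile-precipitated, dried and reconstituted. HPLC against naïve-plasma standards; n=3 (n=1 at 6 h). PK Solver 1-/2-compartment fits; non-compartmental AUC0-t.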
# Organ = assay type: in vivo, rat; conditions: healthy rats
# How it was run: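 Male Sprague-Dawley rats (6–8 weeks, 275–300 g), urethane-anaesthetised, with a femoral-vein cannula. Test compound at 0.5 mg/ml in 10% Tween 80/sterile 1X DPBS, 2 ml infused slowly. Brain taken at 1 and 3 h (n=3 per time), rinsed, held at −80° C. 200–400 mg homogenised in DPBS with 7-hydroxyflavone internal standard. Cold-acetonitrile precipitation, N2 drying, mobile-phase reconstitution. HPLC-diode array against naïve-tissue standards; mean ± SD.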
# [2] = Solubility of PD98059 in the release medium; assay type: physicochemical; conditions: 0.4% v/v Tween 80 in 1X DPBS, 37° C
# [3] = test system: pERK1/2 expression in PVN; conditions: 1-hour ICV infusion, rats with heart failure; ref [23]; cited from earlier work
# rats with heart failure = conditions: cited from earlier work
# [4] = 1-compartment model, IV 1 mg, healthy rats
# [5] = 2-compartment model, IV 1 mg, healthy rats
# [6] = non-compartmental analysis, IV 1 mg, healthy rats
# [7] = 1-hour ICV infusion, rats with heart failure, ref [23]
structure (smiles),measurement,setting,value
COc1cccc(-c2cc(=O)c3ccccc3o2)c1N [PD98059],AUC0-inf,[1]; [4],76774.83 ng·min/mL
same,AUC0-t,[1]; [4],76774.82 ng·min/mL
same,AUMC,[1]; [4],1716754 ng.min^2/ml
same,C0,[1]; [4],3433.44 ng/mL
same,CI,[1]; [4],13.03 mL/min
same,K,[1]; [4],0.045 min⁻¹
same,MRT,[1]; [4],0.3727 h
same,T1/2,[1]; [4],0.258 h
same,V,[1]; [4],291.25 mL
same,Vss,[1]; [4],291.25 mL
same,A,[1]; [5],3236.5 ng/mL
same,AUC0-inf,[1]; [5],135064 ng·min/mL
same,AUC0-t,[1]; [5],131605.22 ng·min/mL
same,AUMC,[1]; [5],11287504.55 ng.min^2/ml
same,B,[1]; [5],980.76 ng/mL
same,C0,[1]; [5],4217.23 ng/mL
same,CI,[1]; [5],7.4 mL/min
same,K10,[1]; [5],0.031 min⁻¹
same,K12,[1]; [5],0.05 min⁻¹
same,K21,[1]; [5],0.031 min⁻¹
same,MRT,[1]; [5],1.393 h
same,V,[1]; [5],237.12 mL
same,Vss,[1]; [5],618.76 mL
same,α,[1]; [5],0.104 min
same,β,[1]; [5],0.0094 min
same,AUC0-t,"[1]; IV 1 mg PD98059 in solution, NCA",142720 ng·min/mL
same,K (elimination rate constant),"[1]; non-compartmental analysis, IV 1 mg PD98059 in 10% Tween 80, healthy rats, plasma",0.0074 min⁻¹
same,AUC0-inf,[1]; [6],152980.9 ng·min/mL
same,AUC0-t,[1]; [6],142723.37 ng·min/mL
same,AUMC0-inf,[1]; [6],14922241.77 ng.min^2/ml
same,C0 (plasma concentration at 0 time),[1]; [6],3863.5 ng/mL
same,CI (clearance),[1]; [6],6.54 mL/min
same,MRT0-inf,[1]; [6],1.626 h
same,V (volume of distribution),[1]; [6],885.82 mL
same,Vss (steady state volume of distribution),[1]; [6],637.62 mL
same,T1/2 (plasma half-life),"[1]; non-compartmental analysis, IV 1 mg, healthy rats, plasma",1.566 h
same,brain PD98059 level,Organ; 1 hour after IV 1 mg,approximately 410 ng/g
same,brain PD98059 level,Organ; 3 hours after IV 1 mg,~76 ng/g
same,solubility in release medium,[2],approximately 113 μg/ml
same,pERK1/2 expression in PVN,[3],decreased
same,neuronal excitation in PVN,rats with heart failure; [7],decreased
same,renal sympathetic nerve activity,rats with heart failure; [7],decreased
same,plasma norepinephrine (index of overall sympathetic nerve activity),"rats with heart failure; chronic (4 week) ICV infusions, heart failure rats, ref [19]",reduced
